From ChEMBL document CHEMBL1122490, “Aporphines. 48. Enantioselectivity of (R)-(-)- and (S)-(+)-N-n-propylnorapomorphine on dopamine receptors” (J Med Chem, 1983) come the findings set out here.

For experiment [1], the species on record is Rattus norvegicus. As to the kind of experiment: Percent control of stimulation of cAMP production in rat striatal homogenate at 50 micro M concentration. It is filed as functional. The gist of the method: (§1)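 Rat corpus striatum homogenates were incubated with excess ATP and theophylline to inhibit phosphodiesterase. cAMP formed per 2.5-min assay above the basal (no agonist) level was measured by protein-binding assay. Results are given as mean pmol ± SEM, and as percent of the blank control, with 5–12 replicates per concentration.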
Background: Cyclic AMP is a second messenger, typically raised through Gs and lowered through Gi signalling.

For experiment [2], the species on record is Rattus norvegicus. The experiment in a line: Stimulation of cAMP production in homogenates of corpus striatum from rat brain, at a concentration of 50 uM. It is filed as functional, organism-based. An outline of the steps: as §1
For experiment [3], the system named is Rattus norvegicus. As to the kind of experiment: Stereotypic behavior of male Sprague-Dawley rats, after a sc administration of 5 dose(mg/kg). It is filed as functional. An outline of the steps:
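Male Sprague-Dawley rats (175–200 g), group-housed with free food and water, 12-h light cycle. Drug freshly dissolved in ice-cold 1 mM citric acid/0.9% saline (1:4, v/v), given sc; vehicle injected as placebo. Stereotypy rated 0–3 by experienced observer from 30-s observations every 10 min over 60 min (maximum 18). Four to six rats per dose; means ± SEM.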

The structures appear in SMILES notation.

On to `NCCc1ccc(O)c(O)c1`, for which the Control in the experiment listed under Rattus norvegicus [1] worked out at 217%. Also, in the experiment listed under Rattus norvegicus [2], the cAMP production worked out at 5.39 N.

As to `CCCN1CCc2cccc3c2[C@@H]1Cc1ccc(O)c(O)c1-3.CCCN1CCc2cccc3c2[C@H]1Cc1ccc(O)c(O)c1-3` (racemic; (+)), the Stereotypy score in the experiment on Rattus norvegicus [3] is 17.2. On the same count and under the same terms, the value for `CCCN1CCc2cccc3c2[C@@H]1Cc1ccc(O)c(O)c1-3.CCCN1CCc2cccc3c2[C@H]1Cc1ccc(O)c(O)c1-3` (racemic; (-)) was 18. For `CCCN1CCc2cccc3c2[C@@H]1Cc1ccc(O)c(O)c1-3.CN1CCc2cccc3c2[C@H]1Cc1ccc(O)c(O)c1-3` (stereo in doubt; (+)), the Stereotypy score with Rattus norvegicus [3] was determined as 17.5.

Molecule `CCCN1CCc2cccc3c2[C@@H]1Cc1ccc(O)c(O)c1-3.CN1CCc2cccc3c2[C@H]1Cc1ccc(O)c(O)c1-3` (stereo in doubt; (-)) had a Stereotypy score with Rattus norvegicus [3] of 17.7. Take `CN1CCc2cccc3c2[C@H]1Cc1ccc(O)c(O)c1-3` [APOMORPHINE]: the Stereotypy score in the experiment with Rattus norvegicus [3] was determined as 18.
